The results in this text go back to article PMC8341738 (RSC Chemical Biology, 2021).

Data set [1] deals with T1, Fra1 (Homo sapiens, UniProt P15407).
T1 sequence (P15407 129-162): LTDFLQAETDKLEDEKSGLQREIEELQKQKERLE
The data set is described as follows: Size-exclusion chromatography, mixture with Fra1. To be noted: Fra1–Fra1W mixture, 20 μM total peptide, pH 7.0; dimeric. Type of data set: binding. Summed up:
(§1)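 Peptide mixture at 20 μM total peptide in 10 mM potassium phosphate, 100 mM KF, pH 7.0, run at room temperature on a peptide gel-filtration column at 0.5 mL min⁻¹. Elution times compared against previously characterised monomeric and heterodimeric coiled-coil reference peptides.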

In data set [2] the target is T1, Fra1. The data set is described as follows: Protein-fragment complementation assay. The data set is classed as cell-based. To be noted: competition selection in liquid M9 medium, ten rounds, E. coli.
Data set [3] is described as follows: Size-exclusion chromatography, single peptides. Type of data set: physicochemical. To be noted: Superdex Peptide 10/300 GL; 20 μM total peptide; 10 mM potassium phosphate, 100 mM potassium fluoride, pH 7.0; 0.5 mL min^−1; room temperature; monomeric. A general note: In gel filtration, larger molecules generally elute earlier.
The subject of data set [4] is cJun. Kind of data set: Circular dichroism spectra, mixture with cJun. Type of data set: binding. To be noted: CD at 20 °C, mixed with cJun, 150 μM total peptide, pH 7.0.
In data set [5] the target is T1, Fra1. Kind of data set: Circular dichroism spectra, 1:1 mixture with Fra1. Type of data set: binding. To be noted: 1:1 with Fra1, 150 μM total peptide, pH 7.0. Summed up: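 Fra1 and test peptide mixed 1:1 at 75 μM each (150 μM total) in 10 mM potassium phosphate, 100 mM KF, pH 7.0. Far-UV CD in a 1 mm cell, 300–190 nm, 1 nm steps, 0.5 s per point, three scans averaged. Spectra taken at 20 °C, at 5 °C, and at 20 °C after thermal denaturation to check refolding. Reported as mean residue ellipticity; 222/208 ratio used to judge oligomerisation.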
In general terms: Circular dichroism is the unequal absorption of left and right circularly polarised light.

Data set [6] relates to cJun. The data set is described as follows: CD thermal denaturation, mixture with cJun. Type of data set: binding. To be noted: cJun–Fra1W; CD at 222 nm, 150 μM total peptide, pH 7. Summed up:
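Equimolar peptide pair at 150 μM total in 10 mM potassium phosphate, 100 mM KF, pH 7. Ellipticity at 222 nm recorded from 0 to 90 °C in 1 °C steps with a 30 s pause at each step, signal averaged over 4 s. Reversible curves (≥95%) were least-squares fitted to a two-state model (modified Gibbs–Helmholtz) to give Tm.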

Data set [7] deals with T1, Fra1. Kind of data set: Isothermal titration calorimetry, Fra1W titrated into Fra1. Type of data set: binding.
The test system of data set [8] is cJun. The data set is described as follows: Size-exclusion chromatography, mixture with cJun. To be noted: cJun–Fra1W mixture, 20 μM total peptide, pH 7.0; monomeric. Type of data set: binding. The procedure, abridged:
as §1

The nature of data set [9]: Circular dichroism spectra, peptides in isolation. The data set is classed as physicochemical. To be noted: CD, 150 μM total peptide, 10 mM potassium phosphate, 100 mM potassium fluoride, pH 7.0.
The test system of a further data set is Fra1–cJun. The data set is described as follows: CD dimer exchange experiments. The data set is classed as binding. The conditions noted are these: CD at 20 °C, 150 μM total, equimolar, pH 7.0. The procedure, abridged:
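Dimer exchange by CD: equimolar peptide mixtures at 150 μM total peptide in 10 mM potassium phosphate, 100 mM potassium fluoride, pH 7.0. Equilibrated spectra recorded at 20 °C in a 1 mm cell, 300–190 nm in 1 nm steps, 0.5 s per wavelength, three scans averaged. Data expressed as mean residue ellipticity and superimposed across mixing orders.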

Consider “Ac-KAAALKQKAYALKQQIAALKKQVAALKQKIAALK-NH2 [Fra1W]”, for which the “SEC elution time (oligomeric state)” value on Fra1 [1] is listed as “approximately 19 min”. Further, at Fra1 [2], the PCA selection outcome was “one clean DNA sequence in the pool after ten rounds of competition selection passaging”. In [3], the “SEC elution time (oligomeric state)” value is given as “approximately 20 min”. The “CD signal vs averaged homomeric signals” value with cJun [4] is recorded as “superimposed with the averaged homomeric signals”. Also, the “CD signal vs averaged homomeric signals” value at Fra1 [5] (CD at 20 °C) is “an increase from the averaged homomeric signals of Fra1 and Fra1W”. In addition, at Fra1 [5] (CD), the 222/208 nm ratio was determined as 1.06, the “α-helical content of Fra1–Fra1W complex” value was determined as 75% and the “α-helical content relative to Fra1 in isolation” value is “more than three times that of the target Fra1 in isolation”. Besides, the “thermal denaturation profile vs average of component peptides” value in the data set with cJun [6] is recorded as “no difference from the average of the component peptides”. The Kd at Fra1 [7] stood at 917 nM. On Fra1 [7] (ITC, 20 °C, pH 7.0), the “N (stoichiometric measure of binding)” value was determined as 1.06. Besides, in the data set with cJun [8], the “SEC elution time (oligomeric state)” value is given as “approximately 20 min”. The same substance gave a helical content in data set [9] of 60%. In addition, in the data set with Fra1–cJun, the “dimer exchange on addition of Fra1W to Fra1–cJun” value was “an increase in signal was observed”, the “dimer exchange on addition of Fra1 to cJun–Fra1W” value was “the CD signal increased from the average of the component samples” and the “dimer exchange on addition of cJun to Fra1–Fra1W” value is “no exchange of binding partner had occurred”.

By Kd is commonly meant the concentration at which binding is half-saturated.
